Shown are actives, neighbours in structure and some others; about 2.8% of the full set was active somewhere.
Rtt109 Vps75: blocks Candida albicans Rtt109/Vps75 acetyltransferase activity. purified Rtt109/Vps75, ThioGlo CoA-SH fluorescence, 4 h. 0.16% of 330,000 active. inhibition, % at 34.9 µM;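 active = inhibition of at least 50% in every replicate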
JMJD2C inh: human JMJD2C demethylase inhibition; Q9H3R0; GST-JMJD2C(1-420) H3K9me3 demethylation, DELFIA europium; inhibition, % at 2.35 µM; 0.069% of 330,000 active;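 active = more than half of a compound's replicate wells show inhibition beyond 50%, single wells judged on their own value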;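 note: signal counts dimethyl H3K9 product captured on neutravidin plate; 0% = median of DMSO wells and 100% = 0.3 times that DMSO median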
Target sequence (Q9H3R0 1-420 limits assumed): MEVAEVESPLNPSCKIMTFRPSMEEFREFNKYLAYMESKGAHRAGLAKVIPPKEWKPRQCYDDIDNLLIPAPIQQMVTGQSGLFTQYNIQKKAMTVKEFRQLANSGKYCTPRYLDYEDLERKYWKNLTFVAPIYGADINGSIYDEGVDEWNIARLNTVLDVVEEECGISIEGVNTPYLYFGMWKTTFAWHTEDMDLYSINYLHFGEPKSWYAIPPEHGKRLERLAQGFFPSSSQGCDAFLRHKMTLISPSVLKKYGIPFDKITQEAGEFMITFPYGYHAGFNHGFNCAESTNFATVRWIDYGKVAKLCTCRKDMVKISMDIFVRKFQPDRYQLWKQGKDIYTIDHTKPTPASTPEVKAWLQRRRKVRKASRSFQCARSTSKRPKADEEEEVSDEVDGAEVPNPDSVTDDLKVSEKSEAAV
T cell HTS: T cell immune modulation candidate; 2C CD8+ T cell-vesicle binding, flow cytometry; stronger effect = lower value; response (vesicle binding), % at 7 µM; 0.068% of 330,000 active;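 active = response, share of CD8 T cells binding vesicles, and their 90th percentile fluorescence all below set limits, cut at about 80% in these data, passing the limit was not always enough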;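 note: values below 100% mean blocked vesicle binding to the CD8+ T cells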
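Benchmarks: naked versus QL9-loaded vesicles / Assay system: purified 2C TCR transgenic mouse naive CD8+ T cells / Technique: high-throughput flow cytometry with anti-B7-1 and anti-CD8 staining / Timing: Cell–vesicle co-incubation 1.5 h at 37 °C, staining 20 min on ice / Read-out: percent CD8+ FL2 mean versus row control / Probe or stimulus: QL9-loaded Drosophila micro-vesicles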
NR3A LBD binder: modulators (binders) of human NR3A ligand-binding domain; NR3A LBD differential scanning fluorimetry, Tm shift; 0% = protein alone, 100% = glycine-bound protein; Tm shift relative to glycine control, % at 25 µM; 2.5% of 340,000 active; AID 1259313;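 active = melting temperature shift of at least 10% of the positive control shift, at one fixed dose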
* marks the source's active call; other numbers are inactive results.

How did Cc1ccc(S(=O)(=O)N(CCC(=O)O)c2ccccc2)cc1 do in these assays?
Rtt109 Vps75: 0.8; JMJD2C inh: 4.3; T cell HTS: 0.0; NR3A LBD binder: 15.3*

How did COc1cc2ccccc2cc1C(=O)Nc1ccc(Br)cn1 do in these assays?
Rtt109 Vps75: 59.2*; JMJD2C inh: -6.0; T cell HTS: 187.4; NR3A LBD binder: 2.1

How did Cc1nnn(-c2nonc2N)c1C(=O)N/N=C/c1ccccc1O do in these assays?
Rtt109 Vps75: -4.9; JMJD2C inh: -1.1; T cell HTS: 305.3; NR3A LBD binder: 29.9*

Results for CN(C)c1ccc(/C=N/NC(=O)c2ccc3c(c2)OCCO3)cc1 ?
Rtt109 Vps75: 10.6; JMJD2C inh: 7.9; T cell HTS: 178.3; NR3A LBD binder: 21.1*

Results for S=C(NCCCc1ccccc1)Nc1ccc(Cl)cc1 ?
Rtt109 Vps75: 6.4; JMJD2C inh: 0.6; T cell HTS: 289.6; NR3A LBD binder: 22.0*

How did O=C(O)c1ccccc1C=NN1CCCCCC1 do in these assays?
Rtt109 Vps75: -0.3; NR3A LBD binder: 0.2

How did N#CCc1nc2n(n1)Cc1ccccc1-2 do in these assays?
Rtt109 Vps75: 72.7*; JMJD2C inh: -2.2; T cell HTS: 472.4; NR3A LBD binder: -2.4

Results for O=C(COc1ccc(Cl)cc1)Nc1ccc(C(=O)O)cc1NC(=O)COc1ccc(Cl)cc1 ?
Rtt109 Vps75: 2.1; JMJD2C inh: 10.2; T cell HTS: 300.5; NR3A LBD binder: 10.2*

Results for CC(C)(C)c1cc(NS(=O)(=O)c2cccs2)no1 ?
Rtt109 Vps75: 0.5; JMJD2C inh: -15.5; T cell HTS: 119.4; NR3A LBD binder: 0.2

Results for Cc1ccc(NC(=O)c2cccs2)cc1[N+](=O)[O-] ?
Rtt109 Vps75: 1.0; JMJD2C inh: -1.6; T cell HTS: 333.5; NR3A LBD binder: 1.9

Results for O=C(COc1c(F)c(F)c(C(F)(F)F)c(F)c1F)Nc1ccc(N2CCOCC2)c(Cl)c1 ?
Rtt109 Vps75: 13.1; JMJD2C inh: 2.9; T cell HTS: 397.3; NR3A LBD binder: 11.3*

What do the screens show for `COc1ccc2nc(SCC(=O)C(C)(C)C)[nH]c2c1`?
Rtt109 Vps75: 3.4; JMJD2C inh: 1.8; T cell HTS: 245.6; NR3A LBD binder: 122.6*

Results for Cc1cc(C(=O)Nc2ccc(OCc3ccccc3)cc2)c(C)o1 ?
Rtt109 Vps75: 4.1; JMJD2C inh: -1.0; T cell HTS: 257.4; NR3A LBD binder: 18.7*

Results for COc1ccc(NC(=O)Nc2cccc(C(F)(F)F)c2)cn1 ?
Rtt109 Vps75: 15.3; JMJD2C inh: inactive; T cell HTS: 329.0; NR3A LBD binder: 26.0*

Results for COc1ccc(-n2sc3c(c2=S)-c2cc(OC)ccc2NC3(C)C)cc1 ?
Rtt109 Vps75: 6.3; JMJD2C inh: -3.8; T cell HTS: 219.6; NR3A LBD binder: 1.3

What do the screens show for `Cc1c(Cl)ccc2c(C(O)CBr)cc(-c3ccccc3)nc12` (stereo unspecified)?
NR3A LBD binder: 31.8*

What do the screens show for `COc1ccc(OCC(CO)N2CCN(c3ccccc3)CC2)cc1` (stereo unspecified)?
Rtt109 Vps75: -6.5; NR3A LBD binder: -0.2

What do the screens show for `CNNC(=S)Nc1cccc(SC)c1`?
Rtt109 Vps75: -13.7; JMJD2C inh: 6.1; T cell HTS: 176.9; NR3A LBD binder: -6.5

What do the screens show for `Fc1ccccc1N=C1NN=C(c2ccccc2)CS1`?
Rtt109 Vps75: 1.9; JMJD2C inh: 4.2; T cell HTS: 366.5; NR3A LBD binder: 13.5*

What do the screens show for `CCC(C)N(C(=O)COC(=O)CNC(=O)c1sc2ccccc2c1Cl)C1CCS(=O)(=O)C1` (stereo unspecified)?
Rtt109 Vps75: 15.2; JMJD2C inh: -10.5; T cell HTS: 204.5; NR3A LBD binder: 0.5

What do the screens show for `Cc1n[nH]c(=O)nc1Nc1ccc(O)cc1`?
Rtt109 Vps75: 10.3; JMJD2C inh: -1.8; T cell HTS: 357.1; NR3A LBD binder: -0.7

Results for CCOC(=O)c1ccc(NC(=O)Cn2c(C)nc3c(sc(=S)n3CC)c2=O)cc1 ?
Rtt109 Vps75: -5.5; JMJD2C inh: 53.8; T cell HTS: 362.0; NR3A LBD binder: -1.1

How did O=S(=O)(c1ccc(Cl)cc1)N1CCC(N2CCOCC2)CC1 do in these assays?
JMJD2C inh: 3.7; T cell HTS: 534.3; NR3A LBD binder: -0.8

How did CCN(CC(=O)NCc1cccs1)S(=O)(=O)c1ccc(F)c(F)c1F do in these assays?
Rtt109 Vps75: -4.4; JMJD2C inh: -1.1; T cell HTS: 190.1; NR3A LBD binder: 3.0

What do the screens show for `O=C1CN(C(=O)COC(=O)c2cc(S(=O)(=O)N3CCOCC3)ccc2Cl)c2ccccc2N1`?
Rtt109 Vps75: 2.6; JMJD2C inh: -5.6; T cell HTS: 426.4; NR3A LBD binder: -0.1

What do the screens show for `CCOC(=O)CN1CC(C)(C)N(CC(=O)OCC)CC1(C)C`?
Rtt109 Vps75: -3.4; NR3A LBD binder: -1.4

How did CC(C)(C)C(=O)/C=C/c1ccc(Oc2ccccc2)cc1 do in these assays?
Rtt109 Vps75: -4.9; JMJD2C inh: 3.3; T cell HTS: 187.3; NR3A LBD binder: 10.3*

What do the screens show for `CC(Oc1ccc(C(=O)c2ccccc2)cc1)C(=O)N1CCOCC1` (stereo unspecified)?
Rtt109 Vps75: -5.3; JMJD2C inh: 1.7; T cell HTS: 415.2; NR3A LBD binder: -0.5

How did Nc1cc(-c2ccc(Br)cc2)[nH]n1 do in these assays?
Rtt109 Vps75: 2.6; JMJD2C inh: -0.3; T cell HTS: 301.5; NR3A LBD binder: 11.6*

What do the screens show for `O=C(NCc1n[nH]c(=S)n1-c1cccc(Cl)c1)c1ccc(S(=O)(=O)N2CCCCC2)cc1`?
Rtt109 Vps75: 7.3; JMJD2C inh: 83.8*; T cell HTS: 254.2; NR3A LBD binder: 0.8

How did CC(C)CC(=O)NC(=S)Nc1nc(-c2ccc(Cl)cc2)cs1 do in these assays?
Rtt109 Vps75: 1.3; JMJD2C inh: -0.2; T cell HTS: 780.0; NR3A LBD binder: 29.7*

Results for O=C(NC(Cc1c[nH]c2ccccc12)C(=O)Nc1ccc(OC(F)(F)F)cc1)c1cccs1 (stereo unspecified) ?
JMJD2C inh: -3.9; T cell HTS: inactive; NR3A LBD binder: 32.8*

What do the screens show for `Cc1ccc(S(=O)(=O)NCCC(=O)NCC(=O)Nc2c(C)cccc2C)cc1C`?
Rtt109 Vps75: 7.7; JMJD2C inh: 0.8; T cell HTS: 326.9; NR3A LBD binder: -0.4

How did Cc1c(C(=O)N/N=C/c2cccs2)nnn1-c1nonc1N do in these assays?
Rtt109 Vps75: -10.6; JMJD2C inh: 4.2; T cell HTS: 362.9; NR3A LBD binder: 10.3*

What do the screens show for `COc1ccc(NC(=S)Nc2cc(-c3ccccc3)[nH]n2)cc1Cl`?
Rtt109 Vps75: -2.0; JMJD2C inh: 2.2; NR3A LBD binder: 33.5*

How did CCCN(C(=O)c1cccc(-n2cccc2)c1)c1c(N)n(Cc2ccccc2)c(=O)[nH]c1=O do in these assays?
Rtt109 Vps75: -21.2; JMJD2C inh: 10.8; T cell HTS: 210.2; NR3A LBD binder: -0.6

Screening data as filed in PubChem BioAssay.
